Results published in paper PMC5292677 (Leukemia, 2016).

Tested on: patients with myelofibrosis
Test: Phase I safety: drug-related adverse events, DLTs, tolerability
Format: in vivo, human
Procedure, shortened: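 Design was 3+3 dose escalation of oral test compound QD (75–400 mg) or BID (100–400 mg) in 28-day cycles. AEs were graded by CTCAE v4.0 with causality, alongside labs, ECGs, vital signs and physical exams. A DLT was grade 4 cytopenia, other grade 3/4 hematologic toxicity, or grade 3/4 non-hematologic toxicity, excluding manageable GI events. The population was all patients dosed ≥1 time.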

[1] = baseline platelet count <100 × 10^9/l
[2] = baseline platelet count <100 × 10^9/l (n=16)
[3] = baseline platelet count ⩾100 × 10^9/l
[4] = baseline platelet count ⩾100 × 10^9/l (n=32)

SMILES: C[C@H](Nc1cc(-c2cnn(C)c2)cc(Nc2cnccn2)n1)c1ccc(F)cc1 [NS-018]
- Cases of anemia (grade 2) (300 mg QD): 1 case
- Rate of discontinuations owing to AEs (300 mg QD): 13%
- Drug-related anemia, Grade 1/2 (300 mg QD (n=16)): 1 (6) n (%)
- Drug-related anemia, all grades (300 mg QD (n=16)): 1 (6) n (%)
- Drug-related diarrhea, all grade (300 mg QD (n=16)): 2 (13) n (%)
- Drug-related diarrhea, grade 3 or 4 (300 mg QD (n=16)): 0 n (%)
- Drug-related dizziness, all grade (300 mg QD (n=16)): 3 (19) n (%)
- Drug-related dizziness, grade 3 or 4 (300 mg QD (n=16)): 1 (6) n (%)
- Drug-related esophageal reflux, all grade (300 mg QD (n=16)): 1 (6) n (%)
- Drug-related esophageal reflux, grade 3 or 4 (300 mg QD (n=16)): 0 n (%)
- Drug-related headache, all grade (300 mg QD (n=16)): 2 (13) n (%)
- Drug-related headache, grade 3 or 4 (300 mg QD (n=16)): 0 n (%)
- Drug-related nausea, all grade (300 mg QD (n=16)): 0 n (%)
- Drug-related paresthesia, all grade (300 mg QD (n=16)): 1 (6) n (%)
- Drug-related paresthesia, grade 3 or 4 (300 mg QD (n=16)): 0 n (%)
- Drug-related thrombocytopenia, Grade 1/2 (300 mg QD (n=16)): 0 n (%)
- Drug-related thrombocytopenia, Grade 3 (300 mg QD (n=16)): 2 (13) n (%)
- Drug-related thrombocytopenia, Grade 4 (300 mg QD (n=16)): 1 (6) n (%)
- Drug-related thrombocytopenia, all grades (300 mg QD (n=16)): 3 (19) n (%)
- Drug-related vomiting, all grade (300 mg QD (n=16)): 1 (6) n (%)
- Drug-related vomiting, grade 3 or 4 (300 mg QD (n=16)): 0 n (%)
- Drug-related weight increased, all grade (300 mg QD (n=16)): 0 n (%)
- Drug-related grade 3 dyspnea (300 mg QD cohort): 6%
- Patients who discontinued owing to AEs (beyond DLT) (400 mg BID): 2 patients
- Drug-related anemia, Grade 1/2 (400 mg BID (n=8)): 1 (13) n (%)
- Drug-related anemia, Grade 3 (400 mg BID (n=8)): 1 (13) n (%)
- Drug-related anemia, Grade 4 (400 mg BID (n=8)): 0 n (%)
- Drug-related anemia, all grades (400 mg BID (n=8)): 2 (25) n (%)
- Drug-related diarrhea, all grade (400 mg BID (n=8)): 1 (13) n (%)
- Drug-related diarrhea, grade 3 or 4 (400 mg BID (n=8)): 0 n (%)
- Drug-related dizziness, all grade (400 mg BID (n=8)): 2 (25) n (%)
- Drug-related dizziness, grade 3 or 4 (400 mg BID (n=8)): 1 (13) n (%)
- Drug-related esophageal reflux, all grade (400 mg BID (n=8)): 0 n (%)
- Drug-related headache, all grade (400 mg BID (n=8)): 1 (13) n (%)
- Drug-related headache, grade 3 or 4 (400 mg BID (n=8)): 0 n (%)
- Drug-related nausea, all grade (400 mg BID (n=8)): 0 n (%)
- Drug-related paresthesia, all grade (400 mg BID (n=8)): 0 n (%)
- Drug-related thrombocytopenia, Grade 1/2 (400 mg BID (n=8)): 0 n (%)
- Drug-related thrombocytopenia, Grade 3 (400 mg BID (n=8)): 1 (13) n (%)
- Drug-related thrombocytopenia, Grade 4 (400 mg BID (n=8)): 0 n (%)
- Drug-related thrombocytopenia, all grades (400 mg BID (n=8)): 1 (13) n (%)
- Drug-related vomiting, all grade (400 mg BID (n=8)): 0 n (%)
- Drug-related weight increased, all grade (400 mg BID (n=8)): 0 n (%)
- DLT: grade 3 dizziness (400 mg BID cohort): 1 patient
- Tolerability as judged by the Safety Review Committee (400 mg BID/QD, based on proportion of drug-related neurological AEs): intolerable
- Drug-related anemia, Grade 1/2 (400 mg QD (n=4)): 1 (25) n (%)
- Drug-related anemia, all grades (400 mg QD (n=4)): 1 (25) n (%)
- Drug-related diarrhea, all grade (400 mg QD (n=4)): 1 (25) n (%)
- Drug-related diarrhea, grade 3 or 4 (400 mg QD (n=4)): 0 n (%)
- Drug-related dizziness, all grade (400 mg QD (n=4)): 1 (25) n (%)
- Drug-related dizziness, grade 3 or 4 (400 mg QD (n=4)): 0 n (%)
- Drug-related esophageal reflux, all grade (400 mg QD (n=4)): 0 n (%)
- Drug-related headache, all grade (400 mg QD (n=4)): 0 n (%)
- Drug-related nausea, all grade (400 mg QD (n=4)): 1 (25) n (%)
- Drug-related nausea, grade 3 or 4 (400 mg QD (n=4)): 0 n (%)
- Drug-related paresthesia, all grade (400 mg QD (n=4)): 1 (25) n (%)
- Drug-related paresthesia, grade 3 or 4 (400 mg QD (n=4)): 0 n (%)
- Drug-related thrombocytopenia, all grades (400 mg QD (n=4)): 0 n (%)
- Drug-related vomiting, all grade (400 mg QD (n=4)): 0 n (%)
- Drug-related weight increased, all grade (400 mg QD (n=4)): 1 (25) n (%)
- Drug-related weight increased, grade 3 or 4 (400 mg QD (n=4)): 0 n (%)
- Recommended phase II dose (RP2D) (QD, oral): 300 mg
- Additional patients (beyond DLT) who discontinued owing to AEs (all cohorts): 7 patients
- Dose reduction owing to dizziness (all cohorts): 4 n
- Patients with dose reductions owing to AEs (all cohorts): 11 patients
- Patients with dose-limiting toxicities (DLTs) (all cohorts (n=48)): 2 patients
- Treatment discontinuation because of AEs (all cohorts (n=48), data cutoff 21 July 2015): 8 n
- Drug-related anemia, Grade 1/2 (all dose cohorts (n=48)): 4 (8) n (%)
- Drug-related anemia, Grade 3 (all dose cohorts (n=48)): 3 (6) n (%)
- Drug-related anemia, Grade 4 (all dose cohorts (n=48)): 0 n (%)
- Drug-related anemia, all grades (all dose cohorts (n=48)): 7 (15) n (%)
- Drug-related diarrhea, all grade (all dose cohorts (n=48)): 7 (15) n (%)
- Drug-related diarrhea, grade 3 or 4 (all dose cohorts (n=48)): 0 n (%)
- Drug-related dizziness, all grade (all dose cohorts (n=48)): 11 (23) n (%)
- Drug-related dizziness, grade 3 or 4 (all dose cohorts (n=48)): 3 (6) n (%)
- Drug-related esophageal reflux, all grade (all dose cohorts (n=48)): 3 (6) n (%)
- Drug-related esophageal reflux, grade 3 or 4 (all dose cohorts (n=48)): 0 n (%)
- Drug-related headache, all grade (all dose cohorts (n=48)): 3 (6) n (%)
- Drug-related headache, grade 3 or 4 (all dose cohorts (n=48)): 0 n (%)
- Drug-related nausea, all grade (all dose cohorts (n=48)): 9 (19) n (%)
- Drug-related nausea, grade 3 or 4 (all dose cohorts (n=48)): 1 (2) n (%)
- Drug-related paresthesia, all grade (all dose cohorts (n=48)): 4 (8) n (%)
- Drug-related paresthesia, grade 3 or 4 (all dose cohorts (n=48)): 1 (2) n (%)
- Drug-related thrombocytopenia, Grade 1/2 (all dose cohorts (n=48)): 5 (10) n (%)
- Drug-related thrombocytopenia, Grade 3 (all dose cohorts (n=48)): 5 (10) n (%)
- Drug-related thrombocytopenia, Grade 4 (all dose cohorts (n=48)): 3 (6) n (%)
- Drug-related thrombocytopenia, all grades (all dose cohorts (n=48)): 13 (27) n (%)
- Drug-related vomiting, all grade (all dose cohorts (n=48)): 3 (6) n (%)
- Drug-related vomiting, grade 3 or 4 (all dose cohorts (n=48)): 0 n (%)
- Drug-related weight increased, all grade (all dose cohorts (n=48)): 4 (8) n (%)
- Drug-related weight increased, grade 3 or 4 (all dose cohorts (n=48)): 0 n (%)
- Drug-related anemia, all grades (all patients (n=48)): 15%
- Drug-related anemia, grade 3/4 (all patients (n=48)): 6%
- Drug-related dizziness (all patients (n=48)): 23%
- Drug-related nausea (all patients (n=48)): 19%
- Drug-related thrombocytopenia, all grades (all patients (n=48)): 27%
- Drug-related thrombocytopenia, grade 3/4 (all patients (n=48)): 17%
- Drug-related thrombocytopenia, all grades [1]: 44%
- Drug-related thrombocytopenia, grade 3/4 [1]: 38%
- Drug-related thrombocytopenia, Grade 1/2 [2]: 1 (6) n (%)
- Drug-related thrombocytopenia, Grade 3 [2]: 3 (19) n (%)
- Drug-related thrombocytopenia, Grade 4 [2]: 3 (19) n (%)
- Drug-related thrombocytopenia, all grades [2]: 7 (44) n (%)
- Drug-related thrombocytopenia, all grades [3]: 19%
- Drug-related thrombocytopenia, grade 3/4 [3]: 6%
- Drug-related thrombocytopenia, Grade 1/2 [4]: 4 (13) n (%)
- Drug-related thrombocytopenia, Grade 3 [4]: 2 (6) n (%)
- Drug-related thrombocytopenia, Grade 4 [4]: 0 n (%)
- Drug-related thrombocytopenia, all grades [4]: 6 (19) n (%)
- Grade 4 neurologic events (during the study): No grade 4 neurologic events
